Experimental data: ChEMBL document CHEMBL4041521, “3-Aroylindoles display antitumor activity in vitro and in vivo: Effects of N1-substituents on biological activity” (Eur J Med Chem, 2017)
The source made the active and inactive calls. The calls are words filed in the database; no cut-off is given here.

What was measured:
PC-3 [1] = experiment: Antitumor activity against human PC3 cells xenografted in athymic nude mouse assessed as tumor growth inhibition at 200 mg/kg, po qd administered daily measured twice per week relative to control; type: functional; conditions: PC-3, po, read-out: TGI
How it was run: (§1)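 Male athymic nude mice (5–6 wk) given 1 × 10⁷ PC3 cells s.c.; randomized by tumor size at ~150–350 mm³. Oral dosing daily, vehicle 5% DMSO + 5% Cremophor in D5W. Caliper volumes twice weekly, (length × width²)/2; %TGI = {1-[(Tt/T0)/(Ct/C0)]/1-[C0/Ct]}*100 against vehicle controls.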

Homo sapiens [2] = species on record: Homo sapiens; experiment: Inhibition of HDAC in human PC3 cells assessed as increase in histone-H3 acetylation by Western blot analysis; type: cell-based
How it was run: (§2)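 PC3 prostate cancer cells treated, then lysed in 20 mM Tris-HCl pH 7.5 with 150 mM NaCl, EDTA/EGTA, phosphatase and protease inhibitors, 0.1% Triton X-100. Lysates spun 13,000 rpm for 30 min, then immunoblotted for acetylated α-tubulin and acetylated histone H3.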

HCT-116 = experiment: Antiproliferative activity against human HCT116 cells measured after 48 hrs by sulforhodamine-B assay; type: functional, cell-based; conditions: HCT-116, 48 h
Sus scrofa = species on record: Sus scrofa; experiment: Inhibition of purified porcine tubulin polymerization measured every 1 min for 30 mins
Mus musculus [3] = experiment: Toxicity in human PC3 cells xenografted in athymic nude mouse assessed as body weight loss at 100 to 200 mg/kg, po qd administered daily measured daily during first week followed by twice per week; type: organism-based; conditions: in vivo
How it was run: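 PC3 xenograft nude mice (male, 5–6 wk) given daily oral drug in 5% DMSO + 5% Cremophor in D5W. Body weight recorded daily in week one, then twice weekly, compared with vehicle group.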

RPMI-8226 [4] = experiment: Antitumor activity against human RPMI8226 cells xenografted in ip dosed athymic nude mouse assessed as tumor growth inhibition administered once daily measured twice per week; type: functional, organism-based
How it was run: (§3)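 Male athymic nude mice (5–6 wk) implanted s.c. with 1 × 10⁷ RPMI-8226 myeloma cells; randomized by tumor size at ~150–350 mm³. Daily i.p. injection, vehicle 5% DMSO + 5% Cremophor in D5W. Tumor volume by calipers twice weekly as (length × width²)/2; %TGI derived from treated vs control volume ratios at time t and time 0.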

Histone deacetylase 4 = Histone deacetylase 4 (Homo sapiens, UniProt P56524); experiment: Inhibition of recombinant human HDAC4 using fluorogenic substrate by fluorescence assay
Histone deacetylase 4, sequence (P56524 whole entry): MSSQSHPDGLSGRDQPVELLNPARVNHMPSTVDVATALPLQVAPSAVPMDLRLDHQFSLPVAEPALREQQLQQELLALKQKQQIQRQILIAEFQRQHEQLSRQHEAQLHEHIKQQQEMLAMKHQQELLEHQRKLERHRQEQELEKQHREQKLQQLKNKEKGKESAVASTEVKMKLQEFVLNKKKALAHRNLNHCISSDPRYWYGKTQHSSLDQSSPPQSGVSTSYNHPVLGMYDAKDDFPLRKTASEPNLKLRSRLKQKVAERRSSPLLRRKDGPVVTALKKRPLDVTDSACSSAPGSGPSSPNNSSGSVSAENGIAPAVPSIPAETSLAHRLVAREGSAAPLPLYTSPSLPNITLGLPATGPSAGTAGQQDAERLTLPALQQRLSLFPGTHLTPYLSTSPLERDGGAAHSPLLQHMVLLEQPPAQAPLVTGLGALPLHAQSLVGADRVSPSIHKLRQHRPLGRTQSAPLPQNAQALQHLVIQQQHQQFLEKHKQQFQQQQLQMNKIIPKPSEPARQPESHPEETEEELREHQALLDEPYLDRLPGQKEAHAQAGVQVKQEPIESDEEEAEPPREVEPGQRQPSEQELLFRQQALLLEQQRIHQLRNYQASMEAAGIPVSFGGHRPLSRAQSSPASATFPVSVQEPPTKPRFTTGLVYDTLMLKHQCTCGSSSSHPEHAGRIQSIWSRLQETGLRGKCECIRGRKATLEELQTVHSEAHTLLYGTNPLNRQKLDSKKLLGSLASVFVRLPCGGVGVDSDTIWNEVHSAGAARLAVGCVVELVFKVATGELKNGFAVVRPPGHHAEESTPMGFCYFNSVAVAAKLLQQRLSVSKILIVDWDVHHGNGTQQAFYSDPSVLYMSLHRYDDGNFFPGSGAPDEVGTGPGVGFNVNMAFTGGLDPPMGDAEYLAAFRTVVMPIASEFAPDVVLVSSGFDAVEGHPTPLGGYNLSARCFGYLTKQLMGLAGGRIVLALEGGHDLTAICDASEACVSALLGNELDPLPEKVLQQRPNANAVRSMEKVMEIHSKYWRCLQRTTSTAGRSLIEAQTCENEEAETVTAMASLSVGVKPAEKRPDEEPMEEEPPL

PC-3 [5] = experiment: Antitumor activity against human PC3 cells xenografted in athymic nude mouse assessed as tumor growth inhibition at 100 mg/kg, po qd administered daily measured twice per week relative to control; type: functional; conditions: PC-3, po, read-out: TGI; how it was run: as §1
Histone deacetylase 8 = target: T1, Histone deacetylase 8 (Homo sapiens, UniProt Q9BY41); experiment: Inhibition of recombinant human HDAC8 using fluorogenic substrate by fluorescence assay
T1 sequence (Q9BY41 whole entry): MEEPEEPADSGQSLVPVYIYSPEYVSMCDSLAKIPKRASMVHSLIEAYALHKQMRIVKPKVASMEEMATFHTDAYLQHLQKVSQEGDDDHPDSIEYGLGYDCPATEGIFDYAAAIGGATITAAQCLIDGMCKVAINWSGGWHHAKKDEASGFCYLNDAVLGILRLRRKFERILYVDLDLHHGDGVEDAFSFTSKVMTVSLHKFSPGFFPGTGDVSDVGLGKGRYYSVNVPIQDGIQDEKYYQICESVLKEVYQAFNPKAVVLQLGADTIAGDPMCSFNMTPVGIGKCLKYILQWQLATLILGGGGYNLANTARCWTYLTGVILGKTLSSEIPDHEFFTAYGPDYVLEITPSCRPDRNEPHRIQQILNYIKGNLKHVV

Mus musculus [6] = experiment: Toxicity in human RPMI8226 cells xenografted in athymic nude mouse assessed as body weight loss at 50 to 100 mg/kg, ip qd measured daily during first week followed by twice per week; type: organism-based; conditions: in vivo
How it was run: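 RPMI-8226 xenograft nude mice (male, 5–6 wk) dosed i.p. daily in 5% DMSO + 5% Cremophor in D5W. Body weight measured daily for the first week, then twice weekly.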

Homo sapiens [7] = species on record: Homo sapiens; experiment: Inhibition of HDAC in human PC3 cells assessed as increase in alpha-tubulin acetylation by Western blot analysis; type: cell-based; how it was run: as §2
RPMI-8226 [8] = experiment: Antitumor activity against human RPMI8226 cells xenografted in athymic nude mouse assessed as tumor growth inhibition at 100 mg/kg, ip qd measured twice per week relative to control; type: functional; conditions: RPMI-8226, ip, read-out: TGI; how it was run: as §3
RPMI-8226 [9] = experiment: Antitumor activity against human RPMI8226 cells xenografted in athymic nude mouse assessed as tumor growth inhibition at 50 mg/kg, ip qd measured twice per week relative to control; type: functional; conditions: RPMI-8226, ip, read-out: TGI; how it was run: as §3
Homo sapiens [10] = species on record: Homo sapiens; experiment: Inhibition of HDAC in human PC3 cells assessed as increase in alpha-tubulin acetylation at 0.01 to 10 uM by Western blot analysis; type: cell-based; how it was run: as §2
Histone deacetylase 7 = target: T2, Histone deacetylase 7 (Homo sapiens, UniProt Q8WUI4); experiment: Inhibition of recombinant human HDAC7 using fluorogenic substrate by fluorescence assay
T2 sequence (Q8WUI4 whole entry): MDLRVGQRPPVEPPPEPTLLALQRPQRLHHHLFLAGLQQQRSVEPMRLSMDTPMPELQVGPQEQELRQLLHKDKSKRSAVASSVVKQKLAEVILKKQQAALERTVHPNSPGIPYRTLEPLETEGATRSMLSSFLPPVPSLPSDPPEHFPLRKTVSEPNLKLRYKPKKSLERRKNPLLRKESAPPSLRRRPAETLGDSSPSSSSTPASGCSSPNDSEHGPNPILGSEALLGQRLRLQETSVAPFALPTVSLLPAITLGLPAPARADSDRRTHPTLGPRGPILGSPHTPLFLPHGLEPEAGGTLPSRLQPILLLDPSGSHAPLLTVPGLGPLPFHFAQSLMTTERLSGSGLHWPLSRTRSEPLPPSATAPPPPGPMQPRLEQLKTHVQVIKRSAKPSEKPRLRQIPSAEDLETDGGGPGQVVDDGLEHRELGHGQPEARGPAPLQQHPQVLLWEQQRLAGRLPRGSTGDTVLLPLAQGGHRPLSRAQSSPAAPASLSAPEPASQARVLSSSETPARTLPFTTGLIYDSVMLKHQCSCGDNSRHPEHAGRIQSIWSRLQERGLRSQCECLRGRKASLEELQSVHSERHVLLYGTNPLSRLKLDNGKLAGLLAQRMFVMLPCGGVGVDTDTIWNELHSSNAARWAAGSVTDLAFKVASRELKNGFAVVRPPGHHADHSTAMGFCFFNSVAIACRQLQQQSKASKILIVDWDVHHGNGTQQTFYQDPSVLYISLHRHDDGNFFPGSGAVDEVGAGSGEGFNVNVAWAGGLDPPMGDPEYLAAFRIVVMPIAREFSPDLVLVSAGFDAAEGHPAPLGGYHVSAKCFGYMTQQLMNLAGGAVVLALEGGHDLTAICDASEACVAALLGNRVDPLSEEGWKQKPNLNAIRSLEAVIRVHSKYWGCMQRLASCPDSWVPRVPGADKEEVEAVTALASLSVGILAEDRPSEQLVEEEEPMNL

Which results are given for `COc1ccc2c(C(=O)c3cc(OC)c(OC)c(OC)c3)cn(Cc3ccc(C(=O)NO)cc3)c2c1`?
inhibition in vivo at 200 mg/kg (PC-3 [1]): 68.5%; inhibition (Homo sapiens [2]): Dose-dependent effect; IC50 (HCT-116): 485 nM; inhibition (Sus scrofa): Dose-dependent effect; Activity (Mus musculus [3]): Non-Toxic; TGI (RPMI-8226 [4]): Dose-dependent effect; IC50 (Histone deacetylase 4; read-out: IC50): 1980 nM; inhibition in vivo at 100 mg/kg (PC-3 [5]): 24.8%; IC50 (Histone deacetylase 8): 390 nM; Activity (Mus musculus [6]): Non-Toxic; alpha-tubulin acetylation increase (Homo sapiens [7]): Dose-dependent effect; inhibition in vivo at 100 mg/kg (RPMI-8226 [8]): 58.2%; inhibition in vivo at 50 mg/kg (RPMI-8226 [9]): 35.8%

`COc1ccc2c(C(=O)c3cc(OC)c(OC)c(OC)c3)cn(S(=O)(=O)c3cccc(/C=C/C(=O)NO)c3)c2c1` was tested. Which inhibition (Homo sapiens [10]) did it give?
The inhibition was “Active”.

What about the IC50 (HCT-116) of the same compound?
The IC50 was 43.9 nM.

What about the IC50 (Histone deacetylase 4) of the same compound?
Its IC50 is “Not Active”.

And the IC50 (Histone deacetylase 8)?
The IC50 was 16200 nM.

And the IC50 (Histone deacetylase 7)?
Its IC50 is “Not Active”.
